Measurements gathered from unrelated publications.
Target: Mitogen-activated protein kinase kinase kinase 6 (MAP3K6, Homo sapiens, UniProt O95382)
One construct used (O95382 1-1288): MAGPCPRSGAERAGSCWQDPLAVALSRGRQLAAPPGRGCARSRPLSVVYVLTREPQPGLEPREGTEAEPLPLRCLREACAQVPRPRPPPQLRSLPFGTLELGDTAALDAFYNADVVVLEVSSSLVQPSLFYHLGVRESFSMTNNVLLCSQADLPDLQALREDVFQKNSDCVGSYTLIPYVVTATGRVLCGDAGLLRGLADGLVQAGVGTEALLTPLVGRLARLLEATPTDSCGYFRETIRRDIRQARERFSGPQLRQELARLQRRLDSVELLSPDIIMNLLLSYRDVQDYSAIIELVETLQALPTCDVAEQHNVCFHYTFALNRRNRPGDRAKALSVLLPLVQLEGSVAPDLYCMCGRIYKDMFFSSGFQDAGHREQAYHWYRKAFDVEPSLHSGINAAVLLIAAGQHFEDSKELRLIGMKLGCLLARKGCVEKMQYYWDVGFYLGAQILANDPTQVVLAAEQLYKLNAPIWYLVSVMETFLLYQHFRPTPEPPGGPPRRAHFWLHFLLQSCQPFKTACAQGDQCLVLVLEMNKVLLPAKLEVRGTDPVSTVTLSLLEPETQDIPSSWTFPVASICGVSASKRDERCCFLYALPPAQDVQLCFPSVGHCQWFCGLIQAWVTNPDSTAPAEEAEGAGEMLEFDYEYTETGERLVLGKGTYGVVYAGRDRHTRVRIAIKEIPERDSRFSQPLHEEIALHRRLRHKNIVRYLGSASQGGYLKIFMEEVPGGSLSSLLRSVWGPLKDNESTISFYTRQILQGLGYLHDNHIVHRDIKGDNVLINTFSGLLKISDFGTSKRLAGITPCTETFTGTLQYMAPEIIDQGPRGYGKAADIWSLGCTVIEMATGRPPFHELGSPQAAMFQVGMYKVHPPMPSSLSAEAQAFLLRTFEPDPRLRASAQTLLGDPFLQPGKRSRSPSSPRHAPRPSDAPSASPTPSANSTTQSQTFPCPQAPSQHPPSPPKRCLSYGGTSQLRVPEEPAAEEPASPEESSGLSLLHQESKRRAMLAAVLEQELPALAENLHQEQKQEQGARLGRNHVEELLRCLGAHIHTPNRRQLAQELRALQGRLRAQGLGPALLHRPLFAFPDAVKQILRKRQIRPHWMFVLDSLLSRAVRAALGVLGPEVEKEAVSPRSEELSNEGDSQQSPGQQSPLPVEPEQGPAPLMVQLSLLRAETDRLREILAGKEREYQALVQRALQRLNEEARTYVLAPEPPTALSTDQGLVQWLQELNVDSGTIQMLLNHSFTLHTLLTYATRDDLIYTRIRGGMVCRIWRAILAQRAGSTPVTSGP

Cc1cnn2ncc(-c3ccnc(N(C)C)n3)c2c1 — remaining binding (binding; 1 µM): 81%
O=C(Nc1c[nH]nc1C(=O)NC1CCNCC1)c1cc(F)cc(F)c1 — remaining binding (binding; competition with immobilised ligand; 1 µM): 84%
CN(CCCC(F)(F)F)c1nccc(-c2cnn3ncccc23)n1 — remaining binding (binding; 1 µM): 100%
C[C@@H](c1ccc(-n2cnc3c(N)ncnc32)cc1)N1CCc2nn(C)c(Cc3ccccc3)c2C1=O — remaining binding (binding; competition with immobilised ligand; 0.1 µM): 67%
C[C@@H]1CCN(c2nccc(-c3cnn4ncccc34)n2)C1 — remaining binding (binding; 1 µM): 55%
CN([C@@H]1CCc2c(CC(=O)O)c3cc(S(C)(=O)=O)ccc3n2C1)S(=O)(=O)c1ccc(F)cc1 — remaining binding (cell-free assay; competition with immobilised ligand; 1 µM): 89%
FC(F)(F)Oc1cccc(-c2cnc3ccc(-c4ccncc4)nn23)c1 — remaining binding (cell-free assay; competition with immobilised ligand; 5 µM): 96%
O=C(c1ccc(Nc2nccc(-c3cc4ccccc4s3)n2)cc1)N1CCC(N2CCCC2)CC1 — remaining binding (binding; competition with immobilised ligand; 1 µM): 91%
c1cncc(-c2cccc(Nc3nccc(NC4CCCCC4)n3)c2)c1 — remaining binding (binding; competition with immobilised ligand; 10 µM): 100%
CNC(=O)Nc1ccc2c(c1)CC[C@@]21OC(=O)N(CC(=O)N(Cc2ccc(F)cc2)[C@@H](C)C(F)(F)F)C1=O — remaining binding (cell-free assay; competition with immobilised ligand; 1 µM): 86%
COc1cnc(Nc2cccc(S(N)(=O)=O)c2)nc1N1CCN(c2ccccc2)CC1 — remaining binding (binding; competition with immobilised ligand; 1 µM): 93%
CCCOc1ccc([C@@H]2[C@@H](C(=O)O)[C@H](c3ccc4c(c3)OCO4)CN2CC(=O)Nc2c(CC)cccc2CC)cc1 — remaining binding (cell-free assay; competition with immobilised ligand; 1 µM): 77%
CN(C)c1ncc(F)c(-c2cnn3ncccc23)n1 — remaining binding (binding; 1 µM): 97%
O=C(NCCCN1CCOCC1)c1ccc(Nc2ncc(Cl)c(-c3ccc(Cl)s3)n2)cc1 — remaining binding (binding; competition with immobilised ligand; 1 µM): 83%
COc1ccc2cc(OCC3(C(=O)O)CN(C(=O)c4ccc(F)cc4)C3)ccc2c1 — remaining binding (cell-free assay; competition with immobilised ligand; 1 µM): 95%
N[C@H]1CCN(c2nccc(-c3cnn4ncccc34)n2)C1 — remaining binding (binding; 1 µM): 82%
Cc1cc(C)c(-n2ccn3nc(-c4cccnc4)cc23)cc1NC(=O)c1cc(C#N)cc(S(F)(F)(F)(F)F)c1 — remaining binding (cell-free assay; competition with immobilised ligand; 0.1 µM): 100%
CN(C)c1nccc(-c2cnc3ncccn23)n1 — remaining binding (binding; 1 µM): 67%
CO[C@@H](C)c1c(Nc2ccc([C@@H](N(C)C(=O)C3CCS(=O)(=O)CC3)C(F)(F)F)cc2)cnc2cc(Cl)nn12 — remaining binding (cell-free assay; competition with immobilised ligand; 1 µM): 100%
COc1ncc2cc3ccccc3nc2c1C#N — remaining binding (cell-free assay; competition with immobilised ligand; 5 µM): 100%
O=C(c1ccc(Nc2ncc(Cl)c(-c3ccc(Cl)s3)n2)cc1)N1CCC(N2CCCC2)CC1 — remaining binding (binding; competition with immobilised ligand; 1 µM): 66%
N#CC1(c2ccccn2)CCN(Cc2cc(C(=O)N3CCCC3)c(=O)n3ccccc23)CC1 — remaining binding (cell-free assay; competition with immobilised ligand; 1 µM): 100%
